Myeloid diff 2: induction of myeloid progenitor differentiation, primary screen, cell-based, flow cytometry, MLPCN library. ER-HoxA9 myeloid progenitors, lysozyme-GFP differentiation. calls only at 10 µM. 1% of 360,000 active;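 active = normalized GFP-positive differentiation at or above the plate's own cutoff, the solvent-only control mean plus 3 SD; inconclusive = no clear call, values can overlap the other calls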;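 also: cells exposed to compound for four days before flow analysis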
NadD inh: inhibitors of S. aureus NadD, primary screen, biochemical, colorimetric, uHTS. Nicotinate-nucleotide adenylyltransferase NadD (Staphylococcus aureus N315). purified NadD enzyme, colorimetric absorbance read-out. inhibition, % at 20 µM. 0.78% of 360,000 active. AID 602399, 2012; in the data active = inhibition above about 26%
core dimer inh: inhibitors of HCV core protein dimerization, primary screen, biochemical, TR-FRET, high-throughput. TR-FRET GST/Flag-core106 dimerization, 1536-well. inhibition, % at 5 µM. 0.33% of 300,000 active. AID 1899, 2009;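 active = inhibition above the mean of all tested compounds plus 3 SD, set per screening campaign, cut at about 45% in these data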
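Material: Tagged HCV core106 pair (GST and Flag) | Amount: GST-core106 13.5 nM, Flag-core106 17 nM | Medium: KF-containing HEPES buffer, pH 7.45, DTT, CHAPS, BSA | Reagent: Eu donor and XL665 acceptor anti-tag antibodies | Schedule: 4 h at 22.5 °C | Technique: Time-resolved FRET, ex 340 nm, em 617 and 671 nm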
PP5 primary: PP5 phosphatase inhibitors, primary screen, biochemical, fluorescence | Serine/threonine-protein phosphatase 5 (Homo sapiens), P53041 | purified PP5c, OMFP substrate fluorescence | inhibition, % at 6.7 µM | 0.18% of 320,000 active | AID 1987, 2009;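 active = inhibition above the campaign's mean inhibition across all tested compounds plus 3 SD, cut at about 9.5% in these data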
PP1 inh: PP1-alpha phosphatase inhibitors, primary screen, counter-screen for PP5 inhibitor project, biochemical, fluorescence, OMFP substrate, single point; 0.9% of 320,000 active; purified PP1alpha; AID 2235, 2010; inhibition, % at 6.7 µM;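 active = inhibition above the mean inhibition of all tested compounds plus 3 SD, computed separately for each screening campaign, cut at about 15% in these data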
Target sequence (P62136 whole entry, looked up): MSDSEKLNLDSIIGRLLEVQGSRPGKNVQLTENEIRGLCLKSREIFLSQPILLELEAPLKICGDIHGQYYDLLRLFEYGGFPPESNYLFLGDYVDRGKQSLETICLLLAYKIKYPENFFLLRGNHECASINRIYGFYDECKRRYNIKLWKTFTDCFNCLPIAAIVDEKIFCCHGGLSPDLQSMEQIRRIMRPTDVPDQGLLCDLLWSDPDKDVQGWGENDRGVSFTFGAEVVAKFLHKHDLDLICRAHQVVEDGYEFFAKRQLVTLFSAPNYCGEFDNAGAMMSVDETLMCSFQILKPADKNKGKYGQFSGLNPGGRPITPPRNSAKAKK
Fh CTSL1 inh: Fasciola hepatica cathepsin L1 inhibitors, primary screen, counter-screen for PFM18AAP inhibitor project, biochemical, QFRET, fluorogenic peptide substrate; recombinant F. hepatica cathepsin L1, Z-Leu-Arg-MCA fluorescence; 0.49% of 300,000 active; inhibition, % at 5.96 µM;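 active = inhibition above the mean of all tested compounds plus 3 SD, set per screening campaign, cut at about 17% in these data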
PP1 confirm: PP1 phosphatase inhibitors, confirmation, biochemical, fluorescence, OMFP substrate, triplicate; shares compounds with PP1 inh; inhibition, % at 6.7 µM; AID 2358, 2010; purified PP1alpha; 52% of 1,900 active;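 active = mean PP1 inhibition above a set limit taken from the earlier primary screen, cut at about 15% in these data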
PP5 inh counter: PP5 phosphatase inhibition by PP1 hits, confirmation, counter-screen for PP1 inhibitor project, biochemical, fluorescence, triplicate. shares compounds with PP1 inh. purified PP5c, OMFP fluorescence. inhibition, % at 6.7 µM. 4% of 1,900 active. AID 2360, 2010;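 active = mean PP5 inhibition over triplicate wells above about 9.5% taken from the earlier PP1 screen, limit read from the data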
NadD inh conf: inhibitors of S. aureus NadD, confirmation, biochemical, colorimetric, single concentration; AID 624309, 2012; inhibition, % at 20 µM; 13% of 2,000 active; purified S. aureus NadD, colorimetric enzyme assay; shares compounds with NadD inh; in the data active = inhibition mostly above about 42%, no sharp cut-off; inactive = mostly below about 42%
Each line names hits and unclear results; the compound was inactive in the other large screens (follow-up assays come after a bar, where shown). In the library only some 3.1% were active in any assay of this set; here they are far more common.

CCOc1ccc(S(=O)(=O)N2CCOCC2)cc1NC(=O)c1ccc(N2CCCC2=O)cc1	none
CCOC(=O)c1cc(-c2ccccc2)sc1NC(=O)C(C)N1C(=O)NC(C)(c2ccc(Cl)cc2)C1=O (stereo not given)	NadD inh 30, PP1 inh 22 | PP1 confirm inactive | PP5 inh counter inactive | NadD inh conf inactive
O=C(/C=C/c1ccc(F)cc1)NC(=S)NNC(=O)[C@H]1C[C@@H]1c1ccccc1	NadD inh 40, PP1 inh 18 | PP1 confirm inactive | PP5 inh counter inactive | NadD inh conf inactive
CC1CCCCC1NC(=O)CNC(=O)c1cccs1 (stereo not given)	none
O=C1CC(N2CCN(S(=O)(=O)c3ccccc3F)CC2)C(=O)N1c1ccccc1F (stereo not given)	none (no result: core dimer inh, PP5 primary, PP1 inh, Fh CTSL1 inh)
Cc1ccccc1C(=O)Nc1sc(C)c(C)c1C(=O)c1ccccc1	none
CCN(CC)C(=O)C1=C(C)N(CCC2=CCCCC2)C(=O)C(CC(=O)NCCCN(C)C)C1 (stereo not given)	none (no result: core dimer inh, PP5 primary, PP1 inh, Fh CTSL1 inh)
Cc1ccc(C)c(N2CCN(C(=O)c3ccc(Cn4c(=S)[nH]c5ccc(N6CCOCC6)cc5c4=O)cc3)CC2)c1	NadD inh 30, core dimer inh 48, PP1 inh 30 | PP1 confirm inactive | PP5 inh counter inactive | NadD inh conf inactive
CCC(=O)Nc1ccc(C(=O)COC(=O)c2nc3nccc(C)n3n2)cc1	NadD inh 46, PP1 inh 20 (no result: core dimer inh, Fh CTSL1 inh) | PP1 confirm inactive | PP5 inh counter inactive | NadD inh conf 86
N#CC1C(=O)NC(=O)C(C#N)C12CCCCC2 (stereo not given)	none (no result: core dimer inh, PP5 primary, PP1 inh, Fh CTSL1 inh)
C=C[C@@H]1c2ccccc2N(S(=O)(=O)c2ccc(C)cc2)[C@H](c2ccc(OC(C)=O)cc2)C1(C#N)C#N	none (no result: core dimer inh, Fh CTSL1 inh)
N#Cc1c(SCC(=O)Nc2nc3ccc(Br)cc3s2)sc2c(O)cc(=O)[nH]c12	NadD inh 41, PP1 inh 18 | PP1 confirm inactive | PP5 inh counter inactive | NadD inh conf inactive
O=C(CSc1nc2ccccc2c(=O)n1-c1ccccc1)N/N=C/C=C/c1ccccc1[N+](=O)[O-]	none
Cc1ccsc1C(=O)N1CCN(C(=O)c2ccco2)CC1	none (no result: core dimer inh, Fh CTSL1 inh)
Cc1ccc2nc(N3C(=O)C(O)=C(C(=O)c4ccco4)C3c3ccc(C)o3)sc2c1 (stereo not given)	NadD inh 26, PP1 inh 26 | PP1 confirm 25 | PP5 inh counter inactive | NadD inh conf inactive
CC(C)n1nc(C(=O)Nc2ccc3c(c2)OCO3)c2ccccc2c1=O	none (no result: core dimer inh, Fh CTSL1 inh)
CCOc1ccc(S(=O)(=O)N(CC(=O)N/N=C/c2ccc(-c3ccc([N+](=O)[O-])cc3)o2)c2ccccc2)cc1	Myeloid diff 2 active, NadD inh 41, core dimer inh 75, PP1 inh 33 | PP1 confirm 35 | PP5 inh counter inactive | NadD inh conf inactive
Cn1c(=O)c(C(=O)CN2CCc3ccccc32)c(N)n(Cc2ccccc2)c1=O	NadD inh 62, PP1 inh 22 | PP1 confirm inactive | PP5 inh counter inactive | NadD inh conf inactive
O=C(NC(C(=O)N/N=C/c1c2ccccc2cc2ccccc12)c1n[nH]c(=O)c2ccccc12)c1ccccc1 (stereo not given)	Myeloid diff 2 inconclusive, NadD inh 51, core dimer inh 47, PP1 inh 18 | PP1 confirm 17 | PP5 inh counter inactive | NadD inh conf inactive
CC(C)n1cc(CN2CCCC(CNS(=O)(=O)c3cccc4cccnc34)C2)cn1 (stereo not given)	none
Nc1cc(=O)[nH]c(SCC(=O)N2N=C(c3ccc4ccccc4c3)CC2c2ccccc2)n1 (stereo not given)	NadD inh 40, PP1 inh 21 | PP1 confirm inactive | PP5 inh counter inactive | NadD inh conf inactive
O=C(CSc1ccccc1)Nc1ccc2sccc2c1	none
COC(=O)C1OC1c1cc([N+](=O)[O-])ccc1OC (stereo not given)	none (no result: core dimer inh, PP5 primary, PP1 inh, Fh CTSL1 inh)
Cc1cc(OCC(=O)Nc2ccc(N3CCCC3)cc2)cc(C)c1Cl	NadD inh 43, PP1 inh 18 | PP1 confirm inactive | PP5 inh counter inactive | NadD inh conf inactive
Clc1ccc(-c2cccc3nccn23)c(Cl)c1	none (no result: core dimer inh, PP5 primary, PP1 inh, Fh CTSL1 inh)
COCCn1c(=O)[nH]c(=O)c2c1nc(-c1ccc(-c3ccc(Cl)cc3[N+](=O)[O-])o1)n2Cc1ccccc1	NadD inh 45, core dimer inh 55, PP1 inh 18 | PP1 confirm 38 | PP5 inh counter inactive | NadD inh conf inactive
CC(=O)c1cccc(S(=O)(=O)N2CCCC(c3nc4c(nnn4Cc4cccc(Cl)c4)c(=O)[nH]3)C2)c1 (stereo not given)	NadD inh 46, PP1 inh 20 | PP1 confirm 15 | PP5 inh counter inactive | NadD inh conf inactive
O=C(C1=C(O)C(=O)N(c2nc3ccc(Cl)cc3s2)C1c1ccco1)c1ccco1 (stereo not given)	NadD inh 56, PP1 inh 19 (no result: core dimer inh, Fh CTSL1 inh) | PP1 confirm 25 | PP5 inh counter inactive | NadD inh conf 51
O=C(Nc1cccc(S(=O)(=O)Nc2ccc(Cl)cc2)c1)c1ccccn1	none (no result: core dimer inh, Fh CTSL1 inh)
N#CCC(=O)N/N=C/c1cc(Br)ccc1OCc1cccc2ccccc12	NadD inh 26, PP1 inh 21 | PP1 confirm inactive | PP5 inh counter inactive | NadD inh conf inactive
CC(=O)Nc1nc(C)cs1	none
O=C(Cc1ccc(NC(=O)C2CCCN(C(=O)C3CCC3)C2)cc1)Nc1cccc(C(=O)N2CCCCC2)c1 (stereo not given)	none (no result: core dimer inh, PP5 primary, PP1 inh, Fh CTSL1 inh)
CC(C)CCN1CCC(n2nccc2NC(=O)c2ccc3c(c2)OCO3)CC1	none
Cc1c(CC(=O)N[C@@H](C)C(=O)O)c(=O)oc2cc3oc4c(c3cc12)CCCC4	none
CC(=O)N1C=CN(C(C)=O)C(c2cn(C)c3ccccc23)C1c1cn(C)c2ccccc12 (stereo not given)	none

Bioassay records from PubChem.
